Results: ChEMBL document CHEMBL3425499, “Iridoid glycosides from Barleria lupulina” (J Nat Prod, 2015)
≈ marks a conversion by molar mass, not a printed value. Calls of active or inactive are those of the source. No cut-off for these calls is given here.

Columns and labels:
MDA-MB-231 = assay: Cytotoxicity against Stat3-activated human MDA-MB-231 cells assessed as growth inhibition at 20 ug/ml after 72 hrs by CyQuant assay; assay type: functional, cell-based
Method in brief: (§1)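 Cells were seeded at 1000 per well and grown 24 h. They were then exposed to 20 μg/mL compound for 72 h. Viability was measured by the CyQuant assay following the kit instructions and expressed relative to DMSO-treated control cells.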

U-251 = assay: Cytotoxicity against Stat3-activated human U251MG cells assessed as growth inhibition at 20 ug/ml after 72 hrs by CyQuant assay; assay type: functional, cell-based; method in brief: as §1
NIH3T3 = assay: Cytotoxicity against mouse NIH/3T3 cells assessed as growth inhibition at 20 ug/ml after 72 hrs by CyQuant assay
[1] = Antioxidant activity assessed as DPPH free radical scavenging activity measured as decoloration of a MeOH solution after 10 mins by spectrophotometry; assay type: physicochemical
Method in brief: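 Compounds were dissolved in MeOH at various concentrations and mixed with a methanolic DPPH solution. Mixtures were held 10 min in the dark, then remaining DPPH was read as absorbance at 517 nm. Scavenging was calculated against a blank of DPPH plus solvent, taken as 100%.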

Compound	inhibition (MDA-MB-231)	inhibition (U-251)	inhibition (NIH3T3)	IC50 [1]
COC(=O)C1=CO[C@@H](O[C@@H]2O[C@H](CO)[C@@H](O)[C@H](O)[C@H]2O)[C@H]2[C@@H]1[C@H](OC(C)=O)C[C@]2(C)OC(C)=O	inactive	inactive	inactive	
C[C@]1(O)CC[C@@H]2C(C(=O)O)=CO[C@@H](O[C@@H]3O[C@H](CO)[C@@H](O)[C@H](O)[C@H]3O)[C@@H]21	inactive	inactive	inactive	
COC(=O)C1=CO[C@@H](O[C@@H]2O[C@H](CO)[C@@H](O)[C@H](O)[C@H]2O)[C@H]2[C@@H]1[C@H](OC(C)=O)C[C@]2(C)O	inactive	inactive	inactive	286.4 µg/mL (≈ 639 µM)
C[C@]1(O)C[C@@H](O)[C@@H]2C(C(=O)O)=CO[C@@H](O[C@@H]3O[C@H](CO)[C@@H](O)[C@H](O)[C@H]3O)[C@@H]21 [SHANZHISIDE]	inactive	inactive	inactive	78.6 µg/mL (≈ 200 µM)
COC(=O)C1=CO[C@@H](O[C@@H]2O[C@H](CO)[C@@H](O)[C@H](O)[C@H]2O)[C@H]2[C@@H]1[C@H](O)C[C@]2(C)O [SHANZHISIDE METHYL ESTER]	inactive	inactive	inactive	97.5 µg/mL (≈ 240 µM)
COc1ccc(/C=C/C(=O)O[C@@H]2C[C@](C)(OC(C)=O)[C@H]3[C@H](O[C@@H]4O[C@H](CO)[C@@H](O)[C@H](O)[C@H]4O)OC=C(C(=O)O)[C@H]32)cc1	inactive	inactive	inactive	
O=c1c(O)c(-c2ccc(O)c(O)c2)oc2cc(O)cc(O)c12 [QUERCETIN]				9.52 µg/mL (≈ 31.5 µM)
COC(=O)C1=CO[C@@H](O[C@@H]2O[C@H](CO)[C@@H](O)[C@H](O)[C@H]2O)[C@H]2[C@@H]1[C@H](O)C[C@]2(C)OC(C)=O [BARLERIN]	inactive	inactive	inactive	110.3 µg/mL (≈ 246 µM)
COc1ccc(/C=C\C(=O)O[C@@H]2C[C@](C)(OC(C)=O)[C@H]3[C@H](O[C@@H]4O[C@H](CO)[C@@H](O)[C@H](O)[C@H]4O)OC=C(C(=O)O)[C@H]32)cc1	inactive	inactive	inactive	
COC(=O)C1=CO[C@@H](O[C@@H]2O[C@H](CO)[C@@H](O)[C@H](O)[C@H]2O)[C@H]2[C@@H]1[C@H](OC(=O)/C=C/c1ccc(O)cc1)C[C@]2(C)OC(C)=O				486.5 µg/mL (≈ 818 µM)
O=C1O[C@H]([C@@H](O)CO)C(O)=C1O [ASCORBIC ACID]				7.63 µg/mL (≈ 43.3 µM)
C[C@]1(O)C[C@@H](O)[C@@H]2C(C(=O)O)=CO[C@@H](O[C@@H]3O[C@H](COC=O)[C@@H](O)[C@H](O)[C@H]3O)[C@@H]21	inactive	inactive	inactive	
O=C(O)c1cc(O)c(O)c(O)c1 [GALLIC ACID]				2.79 µg/mL (≈ 16.4 µM)
COC(=O)C1=CO[C@@H](O[C@@H]2O[C@H](CO)[C@@H](O)[C@H](O)[C@H]2O)[C@@H]2[C@@](C)(OC(C)=O)CC[C@]12O	inactive	inactive	inactive	
COC(=O)C1=CO[C@@H](O[C@@H]2O[C@H](COC=O)[C@@H](O)[C@H](O)[C@H]2O)[C@H]2[C@@H]1[C@H](O)C[C@]2(C)OC(C)=O	inactive	inactive	inactive	
COC(=O)C1=CO[C@@H](O[C@@H]2O[C@H](COC=O)[C@@H](O)[C@H](O)[C@H]2O)[C@H]2[C@@H]1[C@H](OC(C)=O)C[C@]2(C)OC(C)=O	inactive	inactive	inactive	
C[C@]1(O)C[C@@H](OC=O)[C@@H]2C(C(=O)O)=CO[C@@H](O[C@@H]3O[C@H](CO)[C@@H](O)[C@H](O)[C@H]3O)[C@@H]21	inactive	inactive	inactive	
CC(=O)O[C@@]1(C)C[C@@H](O)[C@@H]2C(C(=O)O)=CO[C@@H](O[C@@H]3O[C@H](CO)[C@@H](O)[C@H](O)[C@H]3O)[C@@H]21	inactive	inactive	inactive	
